This note sets out measurements from ChEMBL document CHEMBL1159098, “A new series of flavones, thioflavones, and flavanones as selective monoamine oxidase-B inhibitors” (Bioorg Med Chem, 2010).

In data set [1] the target is T1, Amine oxidase [flavin-containing] A (Homo sapiens, UniProt P21397).
T1 sequence (P21397 whole entry): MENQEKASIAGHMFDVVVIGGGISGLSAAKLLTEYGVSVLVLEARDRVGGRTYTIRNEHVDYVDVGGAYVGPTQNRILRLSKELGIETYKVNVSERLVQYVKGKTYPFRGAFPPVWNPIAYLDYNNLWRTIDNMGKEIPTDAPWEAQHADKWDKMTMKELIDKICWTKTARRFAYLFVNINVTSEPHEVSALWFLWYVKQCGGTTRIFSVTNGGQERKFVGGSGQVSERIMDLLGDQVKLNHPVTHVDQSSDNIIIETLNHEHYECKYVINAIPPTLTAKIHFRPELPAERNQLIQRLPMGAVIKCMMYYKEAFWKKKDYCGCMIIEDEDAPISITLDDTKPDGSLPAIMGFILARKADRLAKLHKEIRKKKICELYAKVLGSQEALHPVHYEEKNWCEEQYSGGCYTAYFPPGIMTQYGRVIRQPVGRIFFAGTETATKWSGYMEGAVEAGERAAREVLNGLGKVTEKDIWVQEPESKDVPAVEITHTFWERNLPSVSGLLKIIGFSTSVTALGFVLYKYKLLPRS
The data set is described as follows: Inhibition of human recombinant MAOA expressed in BTI-TN-5B1-4 cells at 500 uM before washing by centrifugation-ultrafiltration method. It is filed as cell-based. The settings on record: BTI-TN-5B1-4, human.

In data set [2] the target is T2, Amine oxidase [flavin-containing] B (Homo sapiens, UniProt P27338).
T2 sequence (P27338 whole entry): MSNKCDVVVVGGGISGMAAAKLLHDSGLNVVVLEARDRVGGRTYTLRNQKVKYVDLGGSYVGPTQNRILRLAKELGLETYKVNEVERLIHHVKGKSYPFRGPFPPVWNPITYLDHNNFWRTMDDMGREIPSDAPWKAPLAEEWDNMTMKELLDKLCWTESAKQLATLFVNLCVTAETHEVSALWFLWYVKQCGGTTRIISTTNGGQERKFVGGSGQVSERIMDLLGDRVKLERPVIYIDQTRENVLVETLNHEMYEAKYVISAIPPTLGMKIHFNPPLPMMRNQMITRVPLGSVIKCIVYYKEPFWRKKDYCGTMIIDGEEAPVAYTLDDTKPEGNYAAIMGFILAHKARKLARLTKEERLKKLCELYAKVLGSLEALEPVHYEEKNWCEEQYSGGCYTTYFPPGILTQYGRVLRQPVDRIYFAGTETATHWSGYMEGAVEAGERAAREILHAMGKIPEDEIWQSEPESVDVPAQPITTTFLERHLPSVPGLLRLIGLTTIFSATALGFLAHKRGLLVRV
The data set is described as follows: Inhibition of human recombinant MAOB expressed in BTI-TN-5B1-4 cells at 1 mM by para-tyramine oxidation assay. It is filed as cell-based. The settings on record: bti-tn-5b1-4, 1000 µM.

The target of data set [3] is T2, Amine oxidase [flavin-containing] B. Description: Inhibition of human MAOB. A digest of the protocol: (§1)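 Recombinant human MAO-A or -B as microsomes from baculovirus-infected BTI-TN-5B1-4 insect cells, dosed to oxidize 165 pmol p-tyramine/min in controls (A 1.1 µg, B 7.5 µg protein). Preincubated with inhibitor 15 min at 37 °C in 0.05 M sodium phosphate pH 7.4. Started with 1 mM p-tyramine, 200 µM Amplex Red, 1 U/ml HRP (final). Resorufin fluorescence (ex 545/em 590 nm) read over 15 min at 37 °C, background subtracted.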

Data set [4] addresses T1, Amine oxidase [flavin-containing] A. The data set is described as follows: Inhibition of human MAOA. An outline of the steps: as §1
Data set [5] in a line: Inhibition of human monoamine oxidase.
In data set [6] the target is T1, Amine oxidase [flavin-containing] A. Description: Inhibition of human recombinant MAOA expressed in BTI-TN-5B1-4 cells at 100 uM by para-tyramine oxidation assay. The data set is classed as cell-based. As to conditions: for inhibition at 100 µM: BTI-TN-5B1-4, human; for inhibition (INH): human, bti-tn-5b1-4, 100 µM; call rule not given here.
In data set [7] the target is T2, Amine oxidase [flavin-containing] B. The data set is described as follows: Inhibition of human recombinant MAOB expressed in BTI-TN-5B1-4 cells at 100 uM by para-tyramine oxidation assay. The data set is classed as cell-based. As to conditions: for inhibition at 100 µM: BTI-TN-5B1-4, human.
For data set [8] the target is unchanged. The data set is described as follows: Inhibition of human recombinant MAOB expressed in BTI-TN-5B1-4 cells at 100 nM before washing by centrifugation-ultrafiltration method. The data set is classed as cell-based. The settings on record: BTI-TN-5B1-4, human. A digest of the protocol: (§2)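 Recombinant hMAO-B was incubated with one concentration of inhibitor in 0.05 M sodium phosphate pH 7.4 for 15 min at 37 °C. One aliquot was kept at 4 °C unwashed. The rest was washed three times by 30 kDa ultrafiltration (9000g, 20 min, 4 °C) and resuspended in buffer.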

Data set [9] has the same target. It is filed as cell-based, BTI-TN-5B1-4.
For the next data set, the species on record is Homo sapiens. Description: Selectivity for human MAOB over human MAOA. A digest of the protocol:
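Selectivity index = IC50(hMAO-A)/IC50(hMAO-B), both from Amplex Red/p-tyramine fluorimetric assays on insect-cell recombinant enzymes.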

For data set [10], the target named is T2, Amine oxidase [flavin-containing] B. The data set is described as follows: Inhibition of human recombinant MAOB expressed in BTI-TN-5B1-4 cells at 100 nM after repeated washing by centrifugation-ultrafiltration method. As to conditions: BTI-TN-5B1-4, human. The data set is classed as cell-based. A digest of the protocol: as §2

In the case of `O=C(NCCN1CCOCC1)c1ccc(Cl)cc1` [MOCLOBEMIDE], in [1], the inhibition at 500 µM came out at 84.8%. The “inhibition (INH)” value in [2] is “Not Active”. `O=c1cc(-c2ccc(O)cc2)oc2cc(O)cc(O)c12` [APIGENIN]: the concentration for half-maximal inhibition (IC50) in data set [3] came to 12.8 µM; in [4], 1.7 µM. With `O=c1c(O)c(-c2ccc(O)c(O)c2)oc2cc(O)cc(O)c12` [QUERCETIN], the IC50 in [3] is 90 µM; in data set [4], 2.8 µM. For `COc1c(O)cc2oc(-c3ccc(O)c(O)c3)cc(=O)c2c1O` [EUPAFOLIN], in [5], the IC50 was 25 µM.

On to `O=C1c2c(O)cc(O)cc2O[C@H](c2ccc(O)cc2)[C@H]1O` [DIHYDROKAEMPFEROL], for which half-maximal inhibition in data set [5] (IC50) required 153 µM. With `Cc1ccc(-c2cc(=O)c3ccc(C)cc3o2)cc1`, the inhibition at 100 µM in [6] and in [7] was 40% in each case. As to `COc1ccc2c(=O)cc(-c3ccccc3)oc2c1` [7-METHOXYFLAVONE], in data set [6], the “inhibition (INH)” value was “Not Active”. Further, in [7], the inhibition at 100 µM was found to be 40%. Consider `O=c1cc(-c2ccc(O)c(O)c2)oc2cc(O)cc(O)c12` [LUTEOLIN], for which the IC50 amounted to 59.7 µM in data set [3] and 4.9 µM in [4].

`Cc1ccc2c(=O)cc(-c3ccc(F)cc3)oc2c1`: in data set [6], the “inhibition (INH)” value was “Not Active”. For the same molecule, in data set [7], the inhibition at 100 µM was determined as 40%. With `COc1ccc(-c2cc(=S)c3ccc(C)cc3o2)cc1`, the “inhibition (INH)” value in data set [6] was “Not Active”. Also, the inhibition at 100 µM in data set [7] stood at 40%. Consider `Cc1ccc2c(=S)cc(-c3ccc(F)cc3)oc2c1`, for which, in data set [6], the “inhibition (INH)” value is given as “Not Active”. Besides, in data set [7], the inhibition at 100 µM is 40%.

`Cc1ccc2c(=S)cc(-c3ccccc3)oc2c1`: the “inhibition (INH)” value in data set [6] is listed as “Not Active”. Also, the inhibition at 100 µM in data set [7] amounted to 40%.

Consider `O=C1c2c(O)cc(O)cc2O[C@H](c2ccc(O)c(O)c2)[C@H]1O` [(+)-TAXIFOLIN], for which the IC50 in data set [5] was 155 µM.

Turning to `Cc1ccc2c(c1)OC(c1ccc(F)cc1)CC2=O` (racemic), the “inhibition (INH)” value in data set [6] was “Not Active”. The inhibition at 0.1 µM in data set [8] stood at 38.4%; in data set [10], 36.5%. This molecule also registered a concentration for half-maximal inhibition (IC50) in data set [9] of 0.13 µM. Also, the Ratio IC50 in the data set filed under Homo sapiens is greater than 769. With `S=c1cc(-c2ccccc2)oc2ccccc12`, the “inhibition (INH)” value in [6] is given as “Not Active”. In addition, in data set [7], the inhibition at 100 µM came to 40%. As for `COc1cc(-c2cc(=O)c3c(O)c(OC)c(O)cc3o2)ccc1O` [JACEOSIDINE], the IC50 in [5] was 19 µM.

`O=c1cc(-c2ccc(F)cc2)oc2ccccc12`: the inhibition at 100 µM in [6] and in data set [7] was 40% in each case. Consider `COc1ccc(-c2cc(=O)c3ccc(C)cc3o2)cc1`, for which the inhibition at 100 µM in data set [6] and in data set [7] was 40% each time. In the case of `Cc1ccc2c(=O)cc(-c3ccccc3)oc2c1` [7-METHYLFLAVONE], the “inhibition (INH)” value in data set [6] was “Not Active”; in data set [7] (human, bti-tn-5b1-4, 100 µM), “Not Active”.
